Assay results gathered from unrelated publications.
Each line is one published result; the experiments were not run side by side.
Target: Calcium/calmodulin-dependent protein kinase type II subunit delta (CAMK2D, Homo sapiens, UniProt Q13557)

Compound | assay | system | conditions | quantity | value
CC/C(=N\NC(=O)NCc1cccc(O)c1)c1ccc(O)c(C)c1O | enzyme activity, inhibitor | – | 0.1 µM | inhibition | -4.9%
CCN1CCN(Cc2ccc(NC(=O)c3ccc(C)c(Oc4ccnc5[nH]ccc45)c3)cc2C(F)(F)F)CC1 | target engagement in cells, inhibitor, chemoproteomics | Huh-7 | 1 µM | inhibition | -12%
Cc1ccc(C(=O)Nc2ccc(CN3CCN(C)CC3)c(C(F)(F)F)c2)cc1C#Cc1cnc2cccnn12 | enzyme activity | – | 23.5 nM | remaining activity | 96%
CC(C)(C)c1nc(-c2cccc(NS(=O)(=O)c3c(F)cccc3F)c2F)c(-c2ccnc(N)n2)s1 | enzyme activity, inhibitor, radiometric | – | 1 µM | remaining activity | 97%
CC1=C(C#N)[C@@H](c2ccc3[nH]nc(C)c3c2)C(C#N)=C(c2ccc(Cl)cc2)N1 | cell-free assay, competition with immobilised ligand | – | 1 µM | remaining binding | 82.1%
Cc1ccc(-n2nc(C(C)(C)C)cc2NC(=O)Nc2ccc(OCCN3CCOCC3)c3ccccc23)cc1 | enzyme activity, inhibitor | – | 10 µM | inhibition | 22%
COc1ccc2c(c1)O[C@H](c1ccc(OC)c(OC)c1)C[C@@H]2NC(=O)C1(c2ccc3c(c2)OC(F)(F)O3)CC1 | cell-free assay, competition with immobilised ligand | – | 1 µM | remaining binding | 100%
CCN(CC)CCNC(=O)c1c(C)[nH]c(/C=C2\C(=O)Nc3ccc(F)cc32)c1C | enzyme activity, inhibitor | – | 10 µM | inhibition | 96%
CNCc1ccccc1-c1csc([C@H](C)Nc2nc(C)nc3cc(OC)c(OC)cc23)c1 | cell-free assay, competition with immobilised ligand | – | 1 µM | remaining binding | 97%
C#Cc1cccc(Nc2ncnc3cc(OCCOC)c(OCCOC)cc23)c1 | cell-free assay | – | 0.5 µM | remaining signal | 95.1%
CCCOc1ccc(OC)c(F)c1C(=O)c1ccc(C(=O)N[C@@H]2CNC[C@H]2NC(=O)c2ccc3[nH]ncc3c2)cc1 | enzyme activity, inhibitor | – | 10 µM | remaining activity | 53%
O=C(Nc1cnn(-c2csc(C(=O)NC3COC3)c2)c1)Nc1ccccc1Cl | enzyme activity, inhibitor | – | 5 µM | remaining activity | 103%
Cc1c(NC(=O)c2cc(C(N)=O)nc3cc(F)ccc23)c(C(F)(F)F)nn1Cc1ccc(C#N)cc1 | cell-free assay, competition with immobilised ligand | – | 1 µM | remaining binding | 90%
O=C(Nc1cnn(-c2csc(C(=O)NC3COC3)c2)c1)Nc1c(F)cccc1Cl | enzyme activity, inhibitor | – | 5 µM | remaining activity | 93.5%
COc1cc2ncnc(Nc3ccc(Oc4ccccc4)cc3C)c2cc1OC | enzyme activity, inhibitor | – | 1 µM | inhibition | 4%
CNC(=O)c1cc(Oc2ccc(NC(=O)Nc3ccc(Cl)c(C(F)(F)F)c3)cc2)ccn1 | enzyme activity, inhibitor | – | 10 µM | inhibition | 79%
O=C(O)[C@@H]1[C@@H](Cn2nnc3ccccc3c2=O)CC[C@H]1C(=O)c1ccc(OCCC2CCOCC2)cc1 | cell-free assay, competition with immobilised ligand | – | 1 µM | remaining binding | 100%
O=C1Nc2ccc(Cl)cc2C1=Cc1cc(Cl)c(O)c(Cl)c1 | cell-free assay | – | 0.5 µM | remaining signal | 80.2%
CC(C)(O)c1cncc(-c2nc3ccc(F)cc3n2C2CC2)c1 | cell-free assay, competition with immobilised ligand | – | 1 µM | remaining binding | 100%
Nc1ncnc2occ(-c3ccc(NC(=O)Nc4cc(C(F)(F)F)ccc4F)cc3)c12 | cell-free assay, inhibitor | – | 20 µM | remaining signal | 94%
CCCS(=O)(=O)Nc1ccc(F)c(C(=O)c2c[nH]c3ncc(-c4ccc(Cl)cc4)cc23)c1F | enzyme activity, inhibitor | – | 1 µM | inhibition | < 10%
NS(=O)(=O)c1cc(NC(=O)C2(c3ccccc3Cl)CC2)ccc1Oc1cccc(Cl)c1 | cell-free assay, competition with immobilised ligand | – | 1 µM | remaining binding | 100%
CC(C)(O)[C@H]1CC[C@H](Nc2ccc3ncc(-c4cccc(C(F)(F)F)c4)n3n2)CC1 | enzyme activity, inhibitor | – | 1 µM | remaining activity | 81.8%
COc1cc(Nc2c(C#N)cnc3cc(OCCCN4CCN(C)CC4)c(OC)cc23)c(Cl)cc1Cl | cell-free assay | – | 0.5 µM | remaining signal | 94.6%
CCOC(=O)c1cc2cc(-c3cc(C(=O)NCc4ccc(C(=O)O)cc4)nn3C)ccc2[nH]1 | cell-free assay, competition with immobilised ligand | – | 0.1 µM | remaining binding | 91%
Cc1ccc(Nc2nccc(N(C)c3ccc4c(C)n(C)nc4c3)n2)cc1S(N)(=O)=O | enzyme activity, inhibitor | – | 10 µM | inhibition | 66%
CCCCNc1ncc2c(-c3ccc(F)cc3)nn(C[C@H]3CC[C@H](N)CC3)c2n1 | target engagement in cells, inhibitor, chemoproteomics | – | 20 mM | inhibition | 44.3%
